Test results: ChEMBL document CHEMBL1136290, “Concise synthesis and biological activities of 2alpha-alkyl- and 2alpha-(omega-hydroxyalkyl)-20-epi-1alpha,25-dihydroxyvitamin D3” (2003)

Assays:
HL-60 = assay: In vitro induction of HL-60 cell differentiation.; format: functional, Homo sapiens; set-up: reference not given here
Outline: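 HL-60 differentiation was scored by the NBT reduction method.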

[1] = target: T1, Vitamin D3 receptor (Bos taurus) (UniProt Q28037); assay: Binding affinity at bovine thymus Vitamin D3 receptor relative to 1-alpha,25-Dihydroxyvitamin D3.
T1 sequence (whole entry): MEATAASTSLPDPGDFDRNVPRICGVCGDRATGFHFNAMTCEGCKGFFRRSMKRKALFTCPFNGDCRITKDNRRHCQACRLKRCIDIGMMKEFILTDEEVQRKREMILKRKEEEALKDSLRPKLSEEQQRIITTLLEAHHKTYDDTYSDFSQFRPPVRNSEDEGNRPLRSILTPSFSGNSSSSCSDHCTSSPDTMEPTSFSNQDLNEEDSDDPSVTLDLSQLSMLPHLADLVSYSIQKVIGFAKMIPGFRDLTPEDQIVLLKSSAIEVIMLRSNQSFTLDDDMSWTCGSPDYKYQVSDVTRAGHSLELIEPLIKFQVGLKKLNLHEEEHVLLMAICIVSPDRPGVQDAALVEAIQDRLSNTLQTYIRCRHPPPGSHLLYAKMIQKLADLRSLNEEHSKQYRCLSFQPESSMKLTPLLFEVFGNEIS

| SMILES | Potency (HL-60) | relative binding affinity (RBA) [1] |
| --- | --- | --- |
| C=C1/C(=C\C=C2/CCC[C@]3(C)[C@@H]([C@H](C)CCCC(C)(C)O)CC[C@@H]23)C[C@@H](O)C[C@@H]1O [CALCITRIOL] | 100 | 100 |
| C=C1/C(=C\C=C2/CCC[C@]3(C)[C@@H]([C@@H](C)CCCC(C)(C)O)CC[C@@H]23)C[C@@H](O)[C@H](CCC)[C@@H]1O | 1750 | 119 |
| C=C1/C(=C\C=C2/CCC[C@]3(C)[C@@H]([C@H](C)CCCC(C)(C)O)CC[C@@H]23)C[C@@H](O)[C@H](CCCCO)[C@@H]1O | 460 | 120 |
| C=C1/C(=C\C=C2/CCC[C@]3(C)[C@@H]([C@H](C)CCCC(C)(C)O)CC[C@@H]23)C[C@@H](O)[C@H](CCC)[C@@H]1O | 44 | 20 |
| C=C1/C(=C\C=C2/CCC[C@]3(C)[C@@H]([C@H](C)CCCC(C)(C)O)CC[C@@H]23)C[C@@H](O)[C@H](CCO)[C@@H]1O | 86 | 70 |
| C=C1/C(=C\C=C2/CCC[C@]3(C)[C@@H]([C@@H](C)CCCC(C)(C)O)CC[C@@H]23)C[C@@H](O)[C@H](CCCCO)[C@@H]1O | 3910 | 183 |
| C=C1/C(=C\C=C2/CCC[C@]3(C)[C@@H]([C@H](C)CCCC(C)(C)O)CC[C@@H]23)C[C@@H](O)[C@H](CO)[C@@H]1O | 10 | 20 |
| C=C1/C(=C\C=C2/CCC[C@]3(C)[C@@H]([C@@H](C)CCCC(C)(C)O)CC[C@@H]23)C[C@@H](O)[C@H](CO)[C@@H]1O | 570 | 190 |
| C=C1/C(=C\C=C2/CCC[C@]3(C)[C@@H]([C@@H](C)CCCC(C)(C)O)CC[C@@H]23)C[C@@H](O)[C@H](CC)[C@@H]1O | 4200 | 150 |
| C=C1/C(=C\C=C2/CCC[C@]3(C)[C@@H]([C@@H](C)CCCC(C)(C)O)CC[C@@H]23)C[C@@H](O)[C@H](CCCC)[C@@H]1O | 2300 | 33 |
| C=C1/C(=C\C=C2/CCC[C@]3(C)[C@@H]([C@H](C)CCCC(C)(C)O)CC[C@@H]23)C[C@@H](O)[C@H](CCCC)[C@@H]1O | 74 | 8 |
| C=C1/C(=C\C=C2/CCC[C@]3(C)[C@@H]([C@@H](C)CCCC(C)(C)O)CC[C@@H]23)C[C@@H](O)[C@H](CCO)[C@@H]1O | 4030 | 320 |
| C=C1/C(=C\C=C2/CCC[C@]3(C)[C@@H]([C@H](C)CCCC(C)(C)O)CC[C@@H]23)C[C@@H](O)[C@H](CCCO)[C@@H]1O | 240 | 300 |
| C=C1/C(=C\C=C2/CCC[C@]3(C)[C@@H]([C@@H](C)CCCC(C)(C)O)CC[C@@H]23)C[C@@H](O)[C@H](CCCO)[C@@H]1O | 4900 | 370 |
| C=C1/C(=C\C=C2/CCC[C@]3(C)[C@@H]([C@H](C)CCCC(C)(C)O)CC[C@@H]23)C[C@@H](O)[C@H](CC)[C@@H]1O | 106 | 40 |
| C=C1/C(=C\C=C2/CCC[C@]3(C)[C@@H]([C@@H](C)CCCC(C)(C)O)CC[C@@H]23)C[C@@H](O)[C@H](C)[C@@H]1O | 9688 | 1200 |
| C=C1/C(=C\C=C2/CCC[C@]3(C)[C@@H]([C@@H](C)CCCC(C)(C)O)CC[C@@H]23)C[C@@H](O)C[C@@H]1O | 3571 | 400 |
| C=C1/C(=C\C=C2/CCC[C@]3(C)[C@@H]([C@H](C)CCCC(C)(C)O)CC[C@@H]23)C[C@@H](O)[C@H](C)[C@@H]1O | 258 | 400 |
